Results published in the M2OR odorant receptor database.

Experiments:
Settings in all cases: stereoisomer not certain
UniProt L7MU75 = biological target: T1, UniProt L7MU75
T1 sequence (whole entry): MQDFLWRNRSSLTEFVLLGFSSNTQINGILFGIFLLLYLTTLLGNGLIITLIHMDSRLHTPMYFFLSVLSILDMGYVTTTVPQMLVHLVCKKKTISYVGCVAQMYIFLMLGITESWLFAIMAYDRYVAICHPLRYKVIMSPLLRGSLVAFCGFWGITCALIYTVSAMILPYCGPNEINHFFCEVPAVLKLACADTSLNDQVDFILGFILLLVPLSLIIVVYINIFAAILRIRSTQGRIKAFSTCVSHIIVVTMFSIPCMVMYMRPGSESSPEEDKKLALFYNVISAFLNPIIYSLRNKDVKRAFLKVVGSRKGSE
In short: (§1)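 Transient luciferase assays in mammalian cell lines were common, though methods varied by source. The values come from published papers and their supplementary material, with extra details from the original authors when needed. Responsive refers to a measured signal the original authors judged statistically different from baseline, and non-responsive (inactive) to the remainder.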

UniProt L7N210 = biological target: T2, UniProt L7N210
T2 sequence (whole entry): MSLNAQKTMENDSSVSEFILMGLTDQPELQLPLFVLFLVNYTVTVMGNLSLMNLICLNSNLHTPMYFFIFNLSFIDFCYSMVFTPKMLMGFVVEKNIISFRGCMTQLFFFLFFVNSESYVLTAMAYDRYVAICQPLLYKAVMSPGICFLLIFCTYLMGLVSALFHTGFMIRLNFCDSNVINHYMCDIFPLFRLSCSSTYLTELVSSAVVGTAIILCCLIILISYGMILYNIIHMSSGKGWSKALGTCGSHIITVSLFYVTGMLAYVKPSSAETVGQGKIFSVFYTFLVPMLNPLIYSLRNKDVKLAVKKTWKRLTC
In short: as §1

UniProt Q3KPB0 = biological target: T3, UniProt Q3KPB0
T3 sequence (whole entry): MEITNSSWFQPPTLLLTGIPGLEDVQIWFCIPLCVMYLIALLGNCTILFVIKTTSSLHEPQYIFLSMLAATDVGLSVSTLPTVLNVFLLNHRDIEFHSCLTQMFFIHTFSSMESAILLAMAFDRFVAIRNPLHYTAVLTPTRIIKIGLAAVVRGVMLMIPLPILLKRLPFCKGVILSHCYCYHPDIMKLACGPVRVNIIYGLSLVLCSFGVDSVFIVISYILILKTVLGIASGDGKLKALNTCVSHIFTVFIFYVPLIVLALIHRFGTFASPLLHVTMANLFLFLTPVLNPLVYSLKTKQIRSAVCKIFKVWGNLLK
In short: as §1

UniProt Q3U0P3 = biological target: T4, UniProt Q3U0P3
T4 sequence (whole entry): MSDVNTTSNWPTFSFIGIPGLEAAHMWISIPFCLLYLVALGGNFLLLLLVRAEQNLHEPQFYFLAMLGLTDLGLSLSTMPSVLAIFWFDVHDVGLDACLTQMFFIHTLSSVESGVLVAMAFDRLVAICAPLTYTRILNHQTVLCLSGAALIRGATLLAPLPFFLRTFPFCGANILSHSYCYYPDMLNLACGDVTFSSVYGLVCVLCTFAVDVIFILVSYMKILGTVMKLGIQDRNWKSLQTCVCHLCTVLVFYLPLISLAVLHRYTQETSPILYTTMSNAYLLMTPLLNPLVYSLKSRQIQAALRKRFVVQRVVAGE
In short: as §1

UniProt Q7TQU8 = biological target: T5, UniProt Q7TQU8
T5 sequence (whole entry): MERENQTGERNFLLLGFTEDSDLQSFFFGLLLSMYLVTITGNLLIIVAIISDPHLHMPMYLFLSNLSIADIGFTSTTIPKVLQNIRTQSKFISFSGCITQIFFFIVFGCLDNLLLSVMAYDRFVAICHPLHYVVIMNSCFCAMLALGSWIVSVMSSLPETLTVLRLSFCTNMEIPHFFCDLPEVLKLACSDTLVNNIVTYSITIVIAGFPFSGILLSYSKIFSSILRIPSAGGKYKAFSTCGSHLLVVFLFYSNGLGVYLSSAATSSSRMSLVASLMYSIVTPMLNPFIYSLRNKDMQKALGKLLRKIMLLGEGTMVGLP
In short: as §1

UniProt Q7TQV4 = biological target: T6, UniProt Q7TQV4
T6 sequence (whole entry): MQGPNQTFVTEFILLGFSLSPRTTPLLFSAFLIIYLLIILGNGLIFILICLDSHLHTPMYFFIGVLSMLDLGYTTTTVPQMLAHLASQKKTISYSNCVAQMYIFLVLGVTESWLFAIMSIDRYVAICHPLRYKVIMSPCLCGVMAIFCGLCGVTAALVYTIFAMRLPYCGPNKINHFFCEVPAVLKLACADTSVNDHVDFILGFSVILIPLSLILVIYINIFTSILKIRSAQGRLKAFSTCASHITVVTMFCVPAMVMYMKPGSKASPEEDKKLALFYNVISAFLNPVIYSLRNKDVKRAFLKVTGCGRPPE
In short: as §1

UniProt Q7TR71 = biological target: T7, UniProt Q7TR71
T7 sequence (whole entry): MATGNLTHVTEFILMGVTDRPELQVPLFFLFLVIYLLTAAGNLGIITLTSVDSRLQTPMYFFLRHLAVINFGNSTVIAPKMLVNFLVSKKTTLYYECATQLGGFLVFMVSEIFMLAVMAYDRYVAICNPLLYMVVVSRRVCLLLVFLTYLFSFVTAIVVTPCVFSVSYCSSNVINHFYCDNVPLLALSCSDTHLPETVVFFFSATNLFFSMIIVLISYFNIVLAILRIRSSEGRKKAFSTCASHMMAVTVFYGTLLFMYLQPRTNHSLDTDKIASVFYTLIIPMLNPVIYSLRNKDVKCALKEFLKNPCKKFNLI
In short: as §1

UniProt Q7TR79 = biological target: T8, UniProt Q7TR79
T8 sequence (whole entry): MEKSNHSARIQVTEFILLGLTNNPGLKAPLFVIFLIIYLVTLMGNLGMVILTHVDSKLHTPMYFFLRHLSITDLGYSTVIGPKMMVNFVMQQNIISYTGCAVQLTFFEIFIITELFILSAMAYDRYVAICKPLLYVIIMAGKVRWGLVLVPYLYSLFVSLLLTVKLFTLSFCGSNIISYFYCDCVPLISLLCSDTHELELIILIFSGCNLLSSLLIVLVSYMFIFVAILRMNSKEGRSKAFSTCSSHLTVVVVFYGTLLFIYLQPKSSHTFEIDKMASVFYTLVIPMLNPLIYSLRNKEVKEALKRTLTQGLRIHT
In short: as §1

UniProt Q7TRA3 = biological target: T9, UniProt Q7TRA3
T9 sequence (whole entry): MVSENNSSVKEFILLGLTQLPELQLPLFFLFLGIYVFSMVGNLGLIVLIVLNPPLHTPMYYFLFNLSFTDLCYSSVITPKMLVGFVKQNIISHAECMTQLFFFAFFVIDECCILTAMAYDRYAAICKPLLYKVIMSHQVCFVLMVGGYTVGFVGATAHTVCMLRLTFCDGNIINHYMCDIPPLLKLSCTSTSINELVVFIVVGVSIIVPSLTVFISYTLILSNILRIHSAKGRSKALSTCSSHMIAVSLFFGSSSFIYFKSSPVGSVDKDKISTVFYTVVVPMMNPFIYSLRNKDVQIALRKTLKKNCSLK
In short: as §1

UniProt Q7TRE4 = biological target: T10, UniProt Q7TRE4
T10 sequence (whole entry): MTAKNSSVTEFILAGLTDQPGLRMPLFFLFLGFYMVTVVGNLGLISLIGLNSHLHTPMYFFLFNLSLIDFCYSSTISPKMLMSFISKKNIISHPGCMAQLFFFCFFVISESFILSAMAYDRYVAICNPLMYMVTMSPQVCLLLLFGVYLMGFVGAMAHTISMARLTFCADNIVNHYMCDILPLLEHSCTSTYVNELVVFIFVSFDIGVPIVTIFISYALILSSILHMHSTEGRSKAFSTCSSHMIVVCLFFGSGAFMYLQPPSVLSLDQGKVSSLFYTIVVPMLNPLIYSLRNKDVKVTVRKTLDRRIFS
In short: as §1

UniProt Q7TRM0 = biological target: T11, UniProt Q7TRM0
T11 sequence (whole entry): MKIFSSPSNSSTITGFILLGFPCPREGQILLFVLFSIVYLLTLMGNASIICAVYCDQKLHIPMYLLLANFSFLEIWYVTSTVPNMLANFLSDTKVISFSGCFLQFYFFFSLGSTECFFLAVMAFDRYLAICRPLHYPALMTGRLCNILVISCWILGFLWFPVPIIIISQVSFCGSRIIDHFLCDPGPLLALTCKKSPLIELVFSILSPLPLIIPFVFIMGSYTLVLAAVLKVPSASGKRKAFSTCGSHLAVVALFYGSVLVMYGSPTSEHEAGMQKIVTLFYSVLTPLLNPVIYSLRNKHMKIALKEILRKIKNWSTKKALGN
In short: as §1

UniProt Q7TRN9 = biological target: T12, UniProt Q7TRN9
T12 sequence (whole entry): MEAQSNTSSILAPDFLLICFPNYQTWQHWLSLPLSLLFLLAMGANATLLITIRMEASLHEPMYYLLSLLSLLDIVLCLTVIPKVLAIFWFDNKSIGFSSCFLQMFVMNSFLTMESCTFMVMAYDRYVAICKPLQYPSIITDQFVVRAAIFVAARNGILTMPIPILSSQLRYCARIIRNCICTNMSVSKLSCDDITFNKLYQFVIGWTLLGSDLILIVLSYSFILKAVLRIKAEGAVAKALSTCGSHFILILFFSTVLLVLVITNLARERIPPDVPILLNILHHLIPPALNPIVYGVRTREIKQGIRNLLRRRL
In short: as §1
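Further: active if original authors judged signal statistically different from baseline.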

| Structure (SMILES) | odorant receptor agonist call (UniProt L7MU75) | odorant receptor agonist call (UniProt L7N210) | odorant receptor agonist call (UniProt Q3KPB0) | odorant receptor agonist call (UniProt Q3U0P3) | odorant receptor agonist call (UniProt Q7TQU8) | odorant receptor agonist call (UniProt Q7TQV4) | odorant receptor agonist call (UniProt Q7TR71) | odorant receptor agonist call (UniProt Q7TR79) | odorant receptor agonist call (UniProt Q7TRA3) | odorant receptor agonist call (UniProt Q7TRE4) | odorant receptor agonist call (UniProt Q7TRM0) | odorant receptor agonist call (UniProt Q7TRN9) |
| --- | --- | --- | --- | --- | --- | --- | --- | --- | --- | --- | --- | --- |
| CC(C)=CCCC(C)CCO (configuration not stated) | inactive | inactive | inactive | inactive | inactive | inactive | inactive | inactive | inactive | inactive | – | – |
| CCC(=O)O | inactive | inactive | inactive | inactive | inactive | inactive | inactive | inactive | inactive | inactive | – | – |
| CCCCCCCCCS | inactive | inactive | inactive | inactive | inactive | inactive | inactive | inactive | inactive | inactive | – | – |
| CC(=O)Oc1ccccc1 | inactive | inactive | inactive | inactive | inactive | inactive | inactive | inactive | inactive | inactive | – | – |
| COc1nccnc1C | active | inactive | inactive | inactive | inactive | – | – | inactive | – | – | – | – |
| CCCCCCCCCO | inactive | inactive | inactive | inactive | inactive | inactive | inactive | inactive | inactive | inactive | inactive | active |
| COc1cc(C(=O)O)ccc1O | inactive | inactive | inactive | inactive | inactive | inactive | inactive | inactive | inactive | inactive | – | – |
| CCC(=O)C(=O)CC | inactive | inactive | inactive | inactive | inactive | inactive | inactive | inactive | inactive | inactive | – | – |
| O=C(c1ccccc1)c1ccccc1 | active | inactive | inactive | inactive | inactive | inactive | inactive | inactive | active | inactive | – | – |
| CCCCCC1=C(C)CCC1=O | inactive | inactive | inactive | inactive | inactive | inactive | inactive | inactive | inactive | inactive | – | – |
| CC(=O)OCc1ccccc1 | inactive | inactive | inactive | inactive | inactive | inactive | inactive | inactive | inactive | inactive | – | – |
| CCOC(=O)C(C)C | inactive | inactive | inactive | inactive | inactive | inactive | inactive | inactive | inactive | inactive | – | – |
| CC12CCC(CC1=O)C2(C)C (configuration not stated) | inactive | inactive | inactive | inactive | inactive | inactive | active | inactive | inactive | inactive | – | – |
| C=C(C)C1CCC(C)C(=O)C1 (configuration not stated) | inactive | inactive | inactive | inactive | inactive | inactive | inactive | inactive | inactive | inactive | – | – |
| CCCCCCOC(C)=O | inactive | inactive | inactive | inactive | inactive | inactive | inactive | inactive | inactive | inactive | – | – |
| CCCCOC=O | inactive | inactive | inactive | inactive | inactive | inactive | inactive | inactive | inactive | inactive | – | – |
| CCCCCCCCCCO | inactive | inactive | inactive | inactive | inactive | inactive | inactive | inactive | inactive | inactive | – | – |
| CCCCCCCCC=CC=O | inactive | inactive | inactive | inactive | inactive | – | – | inactive | – | – | – | – |
| CCCCCCC(C)O (configuration not stated) | inactive | active | inactive | inactive | inactive | – | – | inactive | – | – | – | – |
| CCCCCOC(=O)CC | inactive | inactive | inactive | inactive | inactive | – | – | inactive | – | – | – | – |
| CCCCCCCO | inactive | inactive | inactive | inactive | inactive | inactive | inactive | inactive | inactive | inactive | – | inactive |
